Only some compounds are listed: those with a hit (about 3.1% of all), similar ones and a draw of the others.
hERG protect = compounds protecting human hERG from proarrhythmic drug block; activation (rescue from dofetilide block), less the hit threshold, % at 10 µM; 310,000 compounds, 0.51% hits; AID 1511; CHO-hERG, FluxOR thallium flux, dofetilide IC70 present;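 active = activation above the mean of controls blocked by dofetilide plus 5 SD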;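 also: thallium influx through hERG after potassium depolarization seen as dye fluorescence rise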
KCNQ1 act = potentiates or activates the human KCNQ1 potassium channel. P51787. CHO-K1 KCNQ1, thallium flux FluxOR fluorescence; hits give high values. B-score at 10 µM. 310,000 compounds, 0.35% hits. AID 2648;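 active = fluorescence ratio B-score, a plate-corrected score, at least three library SD, with initial intensity B-score within 5 SD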
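assay system = KCNQ1-transfected CHO-K1 cells | medium = assay buffer with matched DMSO | probe or stimulus = depolarizing K+/Tl+ stimulus, K2SO4 and Tl2SO4 each 12.5 mM in 5x stock | dosing = single dose | incubation = dye 90 min, compound 20 min, room temperature | detection = kinetic FluxOR fluorescence, 10 s baseline plus 110 s post-stimulus | evaluation = ratio B score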
KCNK3 block = human KCNK3 channel inhibition, primary screen; O14649; B-score at 10 µM; 340,000 compounds, 0.84% hits; CHO-KCNK3 thallium flux, FluxOR fluorescence; hits give low values; AID 602410;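 active = B-score under library mean minus 4 SD, starting fluorescence ratio at most library mean plus 5 SD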;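 also: more negative B-score means stronger inhibition of thallium flux through KCNK3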
KCNQ1 inh = blocks the human KCNQ1 potassium channel | 310,000 compounds, 1.3% hits | P51787 | B-score at 10 µM | CHO-K1 KCNQ1, FluxOR thallium flux fluorescence; hits give high values;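 active = compounds whose thallium flux B-score, printed positive for inhibition, exceeds three library SD while starting fluorescence stays within three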;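 also: channel opened by potassium depolarization with thallium stimulus after 20 min compound exposure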
KCNK9 block = blocks the human KCNK9 two-pore domain potassium channel. Q9NPC2. HEK293 KCNK9, FluxOR thallium flux fluorescence; hits give low values. B-score at 10 µM. 310,000 compounds, 1.2% hits. AID 488922;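 active = ratio B-score over 3 SD below the library mean, with starting fluorescence within 5 SD of its mean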;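 also: negative B-score means less thallium flux so channel inhibition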
Target sequence (Q9NPC2 whole entry, looked up, the tested form may be a part): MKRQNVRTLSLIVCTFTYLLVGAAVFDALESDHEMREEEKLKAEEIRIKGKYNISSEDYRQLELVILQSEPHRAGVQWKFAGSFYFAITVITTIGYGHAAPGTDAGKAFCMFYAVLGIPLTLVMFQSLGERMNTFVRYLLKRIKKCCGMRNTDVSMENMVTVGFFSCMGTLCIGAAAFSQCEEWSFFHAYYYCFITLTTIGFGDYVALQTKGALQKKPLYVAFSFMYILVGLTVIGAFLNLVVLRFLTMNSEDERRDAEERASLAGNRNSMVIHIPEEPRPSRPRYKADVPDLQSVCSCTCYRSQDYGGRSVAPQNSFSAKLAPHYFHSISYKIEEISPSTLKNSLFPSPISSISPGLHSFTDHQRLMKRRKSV
KCNK3 inh conf = confirmation of human KCNK3 two-pore domain potassium channel inhibitors | 2,400 compounds, 99% hits | shares compounds with KCNK3 block | ratio percent of control, % at 10 µM | AID 651638 | CHO-KCNK3 thallium flux, FluxOR fluorescence; 0% buffer, 100% carvedilol maximal block;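 active = ratio percent of control, averaged over triplicates, above buffer control mean plus 5 SD, cut at about 64% in these data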;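 also: ratio is the fluorescence rise from min to max over baseline after thallium stimulus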
KCNK3 noninduced = activity in cells without induced KCNK3 expression | thallium flux ratio (lower = more inhibition) at 10 µM | AID 651747 | shares compounds with KCNK3 block | non-induced KCNK3 parental cells, FluxOR thallium flux; hits give low values | 2,400 compounds, 40% hits;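 active = thallium flux ratio, averaged over three wells, more than 5 SD below the buffer control mean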;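 also: host cells are CHO cells without KCNK3 induction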
Of the large screens only hits and unclear results are named; the others gave an inactive call (follow-up assays come after a bar, where shown).

CCOC(=O)c1cc2ccc3ccccc3c2s1	KCNK3 block -9.8 | KCNK3 inh conf 99 | KCNK3 noninduced inactive
O=C(NC(CO)C(=O)OCc1ccccc1)OCc1ccccc1 (stereo not drawn)	none (no result: hERG protect, KCNQ1 act, KCNQ1 inh, KCNK9 block)
Cc1ccccc1-n1ncc2c1CC(C)(C)CC2NC(=O)CN1CCCC1=O (stereo not drawn)	none
O=C1OC(c2ccccc2)(c2ccccc2)c2ccccc21	KCNK3 block -12 (no result: hERG protect, KCNQ1 act, KCNQ1 inh, KCNK9 block) | KCNK3 inh conf 107 | KCNK3 noninduced inactive
CNc1ccc(Br)cc(C(=O)/C=C/c2ccc(Cl)cc2Cl)c1=O	KCNK3 block -9.7, KCNQ1 inh 10 | KCNK3 inh conf 117 | KCNK3 noninduced 0.12
CSc1nsc(SCC(=O)Nc2ccc(C(N)=O)cc2)n1	none
CCOC(=O)C1=CN(Cc2ccco2)S(=O)(=O)NC1c1ccc(Br)cc1F (stereo not drawn)	none (no result: hERG protect, KCNQ1 act, KCNQ1 inh, KCNK9 block)
CCOC(=O)c1ccc(NC(=O)C2CC(O)CN2S(=O)(=O)c2ccc(C)cc2)cc1 (stereo not drawn)	none (no result: hERG protect, KCNQ1 act, KCNQ1 inh, KCNK9 block)
CCCCc1nn(-c2cc(Cl)ccc2OC)c2c1C(=O)CCC2	KCNK3 block -9.2 | KCNK3 inh conf 96 | KCNK3 noninduced 0.16
CC(C)(C)NC(=O)C(=O)NNC(=O)c1ccccc1Br	none
COc1ccc(CN2CCN(CCc3ccccc3)C(CCO)C2)c(Cl)c1OC (stereo not drawn)	KCNK3 block -9.9 | KCNK3 inh conf 85 | KCNK3 noninduced inactive
Cc1nnc(NC(=O)C2CCN(S(=O)(=O)c3cc([N+](=O)[O-])ccc3Cl)CC2)o1	none (no result: hERG protect, KCNQ1 act, KCNQ1 inh, KCNK9 block)
COc1ccc(NC(=O)CN2C(=O)NC(c3ccccc3)(c3ccccc3)C2=O)cc1	none
O=C(NCc1cc([N+](=O)[O-])ccc1O)c1cc(-c2ccncc2)nc2ccccc12	KCNK3 block -11 | KCNK3 inh conf 100 | KCNK3 noninduced 0.14
Cc1ccc(OC(=O)c2cccc(S(=O)(=O)N(C)C)c2)c(-n2nc3ccccc3n2)c1	KCNK9 block -7.1 | KCNK3 inh conf 118 | KCNK3 noninduced inactive
CC(=O)NS(=O)(=O)c1ccc(NC(=O)/C=C/c2cn(-c3ccccc3)nc2-c2ccccc2)cc1	none
COc1ccc(CCNC(=O)CSc2nnc(NC(C)=O)s2)cc1OC	none
CCc1c(C)nc2cc(-c3ccc(OC)c(OC)c3)nn2c1N1CCC(C)CC1	KCNK3 block -8.9 | KCNK3 inh conf 104 | KCNK3 noninduced inactive
Clc1cccc(CN2CCCCCC2)c1	none
CCOC(=O)C1=C(CC)OC(N)=C(C#N)C1c1cccs1 (stereo not drawn)	none
O=C(NC(=S)NC1CCCCC1)c1ccccc1	none
O=C(NC(=O)N1CCCc2ccccc21)c1ccccc1	none
C=CCNC(=O)N1CCc2[nH]c3ccc(F)cc3c2C1	none
C=CCN1C(=O)CSc2ccc(C(=O)NC3CCCCC3)cc21	none
O=S(=O)(c1ccc(Cl)nc1)N1CCCC1	none (no result: hERG protect, KCNQ1 act, KCNQ1 inh, KCNK9 block)
N#C[C@H]1[C@H](c2ccccc2)[C@](C#N)(C(=O)c2ccccc2)[C@@H]2C=Cc3ccccc3N21	none (no result: KCNK3 block)
CCc1cc(C(=O)Nc2cc(S(=O)(=O)N(C)C)ccc2C)sc1C	KCNK3 block -9.3 | KCNK3 inh conf 90 | KCNK3 noninduced inactive
CC(C)(C)c1ccc(C(=O)/C(C#N)=C/c2cccs2)cc1	KCNK3 block -12, KCNQ1 inh 6 | KCNK3 inh conf 111 | KCNK3 noninduced inactive
CCN(CC)C1=CC(=[N+]2CCCC2)CC(C)(C)C1	none
O=C(/C=C/c1ccc2c(c1)S(=O)(=O)N(Cc1ccccc1)[C@H]2CC(=O)N1CCOCC1)N1CCOCC1	none (no result: hERG protect, KCNQ1 act, KCNQ1 inh, KCNK9 block)
O=C(CSc1ccccc1)N1CCc2ccccc21	none
COc1ccc(N2CCN(C(=O)CSc3nnc(NC(=O)C4CCC4)s3)CC2)cc1	none
O=C(Nc1ccc(Cl)cc1)N(Cc1cccs1)Cc1cccs1	KCNK3 block -12.5 | KCNK3 inh conf 129.7 | KCNK3 noninduced inactive
CCOC(=O)C1CCCN(C(=O)c2cccc(S(=O)(=O)N(C)c3ccc(C)cc3)c2)C1 (stereo not drawn)	none (no result: hERG protect, KCNQ1 act, KCNQ1 inh, KCNK9 block)
Cc1ccccc1NC(=S)N(Cc1ccccc1)Cc1cccnc1	none
O=[N+]([O-])c1ccc(/C=C/c2ccc3ccccc3n2)cc1	KCNK3 block -9.2 | KCNK3 inh conf 94 | KCNK3 noninduced inactive
C(=N\N(c1ccccc1)c1ccccc1)/c1ccccn1	KCNK3 block -9.88 | KCNK3 inh conf 132.7 | KCNK3 noninduced 0.124
Fc1ccc(Br)cc1/C=N/N1CCN(c2ccccc2)CC1	KCNK3 block -9.3 | KCNK3 inh conf 96 | KCNK3 noninduced inactive
O=C(COC(=O)c1cccc(F)c1)NC(=O)NCc1ccccc1	none (no result: hERG protect, KCNQ1 act, KCNQ1 inh, KCNK9 block)
Cc1ccc2nc(N/N=C\c3ccc([N+](=O)[O-])o3)nc(-c3ccccc3)c2c1	KCNK3 block -10.9, KCNQ1 inh 7, KCNK9 block -6.89 | KCNK3 inh conf 147.3 | KCNK3 noninduced 0.0867
CCN(CC)S(=O)(=O)c1ccc(C)c(NC(=O)COC(=O)CN2C(=O)NC(C)(C)C2=O)c1	none
CC(C)(C)OC(=O)C[C@H]1C/C=C\C[C@H](CC(=O)N(CCO)Cc2ccccc2)C(=O)N[C@@H](c2ccccc2)COC1=O	none (no result: hERG protect, KCNQ1 act, KCNQ1 inh, KCNK9 block)
O=C1c2cccc3cccc(c23)N1Cc1cccc(F)c1	KCNK3 block -14 | KCNK3 inh conf 101 | KCNK3 noninduced inactive
Cc1ccc(OC(=O)c2cccc(S(=O)(=O)N3CCCC3)c2)c(-n2nc3ccccc3n2)c1	KCNK3 block -9.3 | KCNK3 inh conf 110 | KCNK3 noninduced inactive
CN(C)CCNC(=O)c1ccc(CS(=O)(=O)c2ccc(Br)cc2)o1	none
CCOC(=O)C1CCN(C(=O)CCCCn2c(=O)[nH]c3ccccc3c2=O)CC1	none
Cc1cccc(NS(=O)(=O)c2ccc(C(=O)N3CCC3)cc2)c1C	none
Cc1ccc(Br)cc1S(=O)(=O)N1CCN(c2ccccc2)CC1	KCNK3 block -10.7 | KCNK3 inh conf 101.7 | KCNK3 noninduced 0.151
COc1ccccc1CN(C)C(=O)c1cc(-c2cccs2)nc2ccccc12	KCNK3 block -13 | KCNK3 inh conf 119 | KCNK3 noninduced 0.14
CCCC(C)NC(=O)CSc1nc2ccc(C)cc2[nH]1 (stereo not drawn)	none
COc1cccc(NC(=O)CN(C)C(=O)c2cc(-c3ccc(F)cc3)nc3ccccc23)c1	KCNK3 block -9.3 | KCNK3 inh conf 133 | KCNK3 noninduced 0.11
CCCCCSc1nc(N2CCOCC2)c2c(c1C#N)CC(C)(C)OC2	KCNK3 block -9 | KCNK3 inh conf 105 | KCNK3 noninduced 0.15
CCn1c(=O)c2c(nc(SCC(=O)N3CCCC(C)C3)n2C)n(C)c1=O (stereo not drawn)	none
CC(C)OCCCNC(=O)c1cn(C)c2ccc(S(=O)(=O)N(C)C3CCCCC3)cc2c1=O	KCNK3 block -9.1 | KCNK3 inh conf 90 | KCNK3 noninduced 0.14
Nc1nonc1-n1nnc(C(=O)N/N=C/c2cc(Br)ccc2O)c1CNc1ccccc1	KCNK3 block -10 | KCNK3 inh conf 82 | KCNK3 noninduced inactive
COc1ccc(OCC(=O)Nc2ccc(N3CCN(C(=O)c4ccccc4)CC3)c(Cl)c2)cc1	none

Screens: PubChem BioAssay, Johns Hopkins Ion Channel Center
